Assays:
Mus musculus [1] = experiment: In vivo binding affinity to GlyT1 in ddY mouse brain medullary region at 33.3 kBq, iv after 30 mins in presence of N-Me-SSR504734 2 mg/kg, iv administered 15 mins prior to compound administration relative to control; type: functional, Medulla of organ
Outline: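 Male ddY mice (6 W, 30–35 g) were given [125I]5 (ca. 33.3 kBq, 0.1 mL) iv via tail vein. Blocker (2 mg/kg in 30% DMSO/saline) was given iv 15 min before the tracer. Mice were killed 30 or 60 min after injection and the brain regions were dissected and weighed. Gamma counting gave % dose/g, compared with control; n = 5–6.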

Spleen [2] = experiment: Drug uptake in ddY mouse spleen at 11.1 kBq, iv after 30 min by gamma counting; type: ADME, organism-based; conditions: in vivo, 0.5 h
Outline: (§1)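 Male ddY mice (6 weeks, 30–35 g) were given about 11.1 kBq of [125I]tracer in 0.1 mL i.v. via the tail vein. At each time point the animals were killed and organs dissected, weighed and gamma-counted. Uptake is expressed as % injected dose per gram of tissue, mean ± SD, n = 5–6.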

Mus musculus [3] = experiment: In vivo binding affinity to GlyT1 in ddY mouse brain thalamus at 33.3 kBq, iv after 60 mins in presence of N-Me-SSR504734 2 mg/kg, iv administered 15 mins prior to compound administration relative to control; type: functional
Stomach = experiment: Drug uptake in ddY mouse stomach at 11.1 kBq, iv after 60 min by gamma counting; type: ADME, organism-based; conditions: in vivo, 1 h; outline: as §1
Brain = experiment: Drug uptake in ddY mouse brain at 11.1 kBq, iv after 60 min by gamma counting; type: ADME, organism-based; conditions: in vivo, 1 h
Outline: (§2)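 Male ddY mice (6 weeks, 30–35 g) received about 11.1 kBq [125I]tracer in 0.1 mL i.v. via tail vein. Killed at set times, organs dissected and weighed, radioactivity gamma counted. Reported as % injected dose/g tissue, mean ± SD, n = 5–6.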

Lung = experiment: Drug uptake in ddY mouse lung at 11.1 kBq, iv after 0.5 min by gamma counting; type: ADME, organism-based; conditions: in vivo; outline: as §1
Nucleic Acid = experiment: Ratio of drug level in brain to blood in ddY mouse at 11.1 kBq, iv after 5 min by gamma counting; type: ADME, organism-based
Spleen [4] = experiment: Drug uptake in ddY mouse spleen at 11.1 kBq, iv after 60 min by gamma counting; type: ADME, organism-based; conditions: in vivo, 1 h; outline: as §1
Intestine = experiment: Drug uptake in ddY mouse intestine at 11.1 kBq, iv after 5 min by gamma counting; type: ADME, organism-based; conditions: in vivo; outline: as §2
Heart = experiment: Drug uptake in ddY mouse heart at 11.1 kBq, iv after 180 min by gamma counting; type: ADME, organism-based; conditions: in vivo, 3 h; outline: as §2
Kidney = experiment: Drug uptake in ddY mouse kidney at 11.1 kBq, iv after 180 min by gamma counting; type: ADME, organism-based; conditions: in vivo, 3 h; outline: as §1
[5] = target: T1, Sodium- and chloride-dependent glycine transporter 1 (Rattus norvegicus) (UniProt P28572); experiment: Binding affinity to GlyT1 in rat brain thalamus at 0.03 to 0.04 nM preincubated for 20 mins in binding buffer before compound addition measured after 30 mins by autoradiography in presence of 0.01 mM GlyT1 inhibitor HPCP relative to control; type: tissue-based; conditions: tested as the 125I-labelled form
T1 sequence (whole entry): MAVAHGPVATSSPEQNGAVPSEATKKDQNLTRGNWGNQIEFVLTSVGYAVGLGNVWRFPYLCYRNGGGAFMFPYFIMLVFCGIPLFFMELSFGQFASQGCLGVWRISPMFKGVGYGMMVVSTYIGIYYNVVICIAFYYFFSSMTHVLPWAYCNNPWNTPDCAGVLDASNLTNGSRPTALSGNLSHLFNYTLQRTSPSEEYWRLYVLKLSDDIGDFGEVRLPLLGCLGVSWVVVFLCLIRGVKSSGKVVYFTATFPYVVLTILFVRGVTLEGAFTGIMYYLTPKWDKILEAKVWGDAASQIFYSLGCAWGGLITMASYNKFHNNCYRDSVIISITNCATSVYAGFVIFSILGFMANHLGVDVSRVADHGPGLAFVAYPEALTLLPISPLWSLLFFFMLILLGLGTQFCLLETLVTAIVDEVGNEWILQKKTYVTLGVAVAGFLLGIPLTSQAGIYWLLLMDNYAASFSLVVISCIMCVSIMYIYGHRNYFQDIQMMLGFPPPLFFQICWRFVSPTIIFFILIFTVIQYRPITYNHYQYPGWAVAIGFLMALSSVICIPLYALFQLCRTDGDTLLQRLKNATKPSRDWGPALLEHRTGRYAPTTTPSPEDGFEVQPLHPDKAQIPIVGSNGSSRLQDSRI

[6] = target: T1, Sodium- and chloride-dependent glycine transporter 1 (Rattus norvegicus); experiment: Binding affinity to GlyT1 in rat brain midbrain at 0.03 to 0.04 nM preincubated for 20 mins in binding buffer before compound addition measured after 30 mins by autoradiography in presence of 1 mM GlyT1 substrate glycine relative to control; type: tissue-based; conditions: tested as the 125I-labelled form
[7] = target: T1, Sodium- and chloride-dependent glycine transporter 1 (Rattus norvegicus); experiment: Binding affinity to GlyT1 in rat brain medullary region at 0.03 to 0.04 nM preincubated for 20 mins in binding buffer before compound addition measured after 30 mins by autoradiography in presence of 0.01 mM GlyT1 inhibitor SSR504734 relative to control; type: tissue-based; conditions: tested as the 125I-labelled form
Outline: (§3)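 Rat brain sagittal sections (20 µm) preincubated 20 min at 25 °C in Tris-HCl buffer pH 7.5 (NaCl, KCl, MgCl2, CaCl2), then 30 min at 25 °C with [125I] tracer (100 kBq, 0.03–0.04 nM) plus competitor (10 µM; glycine 1 or 10 mM). Cold washes, imaging plate 3 days, ROI PSL minus background per mm². % control from ≥triplicate slices, three rats.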

[8] = target: T1, Sodium- and chloride-dependent glycine transporter 1 (Rattus norvegicus); experiment: Binding affinity to GlyT1 in rat brain thalamus at 0.03 to 0.04 nM preincubated for 20 mins in binding buffer before compound addition measured after 30 mins by autoradiography in presence of 1 mM GlyT1 substrate glycine relative to control; type: tissue-based; conditions: tested as the 125I-labelled form
[9] = target: T1, Sodium- and chloride-dependent glycine transporter 1 (Rattus norvegicus); experiment: Binding affinity to GlyT1 in rat brain midbrain at 0.03 to 0.04 nM preincubated for 20 mins in binding buffer before compound addition measured after 30 mins by autoradiography in presence of 0.01 mM NMDA receptor glycine site antagonist L-701,324 relative to control; type: tissue-based; conditions: tested as the 125I-labelled form
[10] = target: T1, Sodium- and chloride-dependent glycine transporter 1 (Rattus norvegicus); experiment: Binding affinity to GlyT1 in rat brain cerebellum at 0.03 to 0.04 nM preincubated for 20 mins in binding buffer before compound addition measured after 30 mins by autoradiography in presence of 0.01 mM GlyT1 inhibitor SSR504734 relative to control; type: tissue-based; conditions: tested as the 125I-labelled form; outline: as §3
[11] = target: T1, Sodium- and chloride-dependent glycine transporter 1 (Rattus norvegicus); experiment: Binding affinity to GlyT1 in rat brain corpus callosum at 0.03 to 0.04 nM preincubated for 20 mins in binding buffer before compound addition measured after 30 mins by autoradiography in presence of 0.01 mM GlyT2 inhibitor ORG25543 relative to control; type: tissue-based; conditions: tested as the 125I-labelled form; outline: as §3
[12] = target: T1, Sodium- and chloride-dependent glycine transporter 1 (Rattus norvegicus); experiment: Binding affinity to GlyT1 in rat brain hippocampus at 0.03 to 0.04 nM preincubated for 20 mins in binding buffer before compound addition measured after 30 mins by autoradiography in presence of 1 mM GlyT1 substrate glycine relative to control; type: tissue-based; conditions: tested as the 125I-labelled form; outline: as §3
[13] = target: T1, Sodium- and chloride-dependent glycine transporter 1 (Rattus norvegicus); experiment: Binding affinity to GlyT1 in rat brain striatum at 0.03 to 0.04 nM preincubated for 20 mins in binding buffer before compound addition measured after 30 mins by autoradiography in presence of 1 mM GlyT1 substrate glycine relative to control; type: tissue-based; conditions: tested as the 125I-labelled form

## CN1CCCC[C@H]1[C@@H](NC(=O)c1cccc(C(F)(F)F)c1[125I])c1ccccc1
Mus musculus [1]
  Activity: 59%
Spleen [2]
  Drug uptake: 7.68 % ID/g
Mus musculus [3]
  Activity: 56%
Stomach
  Drug uptake: 8.26 % ID/g
Brain
  Drug uptake: 1.85 % ID/g
Lung
  Drug uptake: 17.19 % ID/g
Nucleic Acid
  Ratio: 1.57
Spleen [4]
  Drug uptake: 5.86 % ID/g
Intestine
  Drug uptake: 2.47 % ID/g
Heart
  Drug uptake: 1.79 % ID/g
Kidney
  Drug uptake: 6.97 % ID/g

## CN1CCCC[C@H]1[C@@H](NC(=O)c1cccc(C(F)(F)F)c1I)c1ccccc1
[5]
  Activity: 22.5%
[6]
  Activity: 106%
[7]
  Activity: 31.7%
[8]
  Activity: 108%
[9]
  Activity: 81.3%
[10]
  Activity: 27.7%
[11]
  Activity: 98.2%
[12]
  Activity: 108%
[13]
  Activity: 122%

Source: ChEMBL document CHEMBL1938298, “Synthesis and characterization of [¹²⁵I]2-iodo N-[(S)-{(S)-1-methylpiperidin-2-yl}(phenyl)methyl]3-trifluoromethyl-benzamide as novel imaging probe for glycine transporter 1” (Bioorg Med Chem, 2011)
